Measurements as given in ChEMBL document CHEMBL1949496, “Synthesis of [¹⁸F]-labeled (2-(2-fluoroethoxy)ethyl)triphenylphosphonium cation as a potential agent for myocardial imaging using positron emission tomography” (Bioorg Med Chem Lett, 2012).

Columns and labels:
Blood [1] = test: Biodistribution in BALB/c mouse blood at 7.4 MBq, iv after 120 mins by gamma counting; assay type: ADME, organism-based; conditions: in vivo, 2 h
Outline: (§1)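 Tracer given intravenously to BALB/c mice; animals sampled at 10, 30, 60 and 120 min after injection. Organ radioactivity expressed as percentage of injected dose per gram of tissue (% ID/g), n = 12.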

Nucleic Acid [2] = test: Ratio of drug level in BALB/c mouse heart to lung at 7.4 MBq, iv after 120 mins by gamma counter; assay type: ADME, organism-based; conditions: in vivo, 2 h
Outline: (§2)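 Normal BALB/c mice were given the 18F tracer by i.v. injection. Tissues were sampled at 10, 30, 60 and 120 min. Activity is expressed as % injected dose per gram of tissue (n = 12), and organ ratios were taken from these values.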

Stomach [3] = test: Biodistribution in BALB/c mouse stomach at 7.4 MBq, iv after 120 mins by gamma counting; assay type: ADME, organism-based; conditions: in vivo, 2 h; outline: as §1
Liver [4] = test: Biodistribution in BALB/c mouse liver at 7.4 MBq, iv after 30 mins by gamma counting; assay type: ADME, organism-based; conditions: in vivo, 0.5 h; outline: as §1
Heart [5] = test: Biodistribution in BALB/c mouse heart at 7.4 MBq, iv after 60 mins by gamma counting; assay type: ADME, organism-based; conditions: in vivo, 1 h; outline: as §1
Blood [6] = test: Biodistribution in BALB/c mouse blood at 7.4 MBq, iv after 60 mins by gamma counting; assay type: ADME, organism-based; conditions: in vivo, 1 h; outline: as §1
Bone = test: Biodistribution in BALB/c mouse bone at 7.4 MBq, iv after 120 mins by gamma counting; assay type: ADME, organism-based, Bone element; conditions: in vivo, 2 h; outline: as §1
H9c2 = test: Cellular uptake in rat H9c2 cells after 0.5 hrs by gamma counting; assay type: ADME, cell-based; conditions: h9c2, 0.5 h
Outline: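 Radiotracer incubated with H9c2 cells at 37 °C for 0.5, 1 or 2 h. Uptake expressed as percentage of applied radioactivity; means ± SD of three measurements.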

Liver [7] = test: Biodistribution in BALB/c mouse liver at 7.4 MBq, iv after 60 mins by gamma counting; assay type: ADME, organism-based; conditions: in vivo, 1 h; outline: as §1
Lung = test: Biodistribution in BALB/c mouse lung at 7.4 MBq, iv after 60 mins by gamma counting; assay type: ADME, organism-based; conditions: in vivo, 1 h; outline: as §1
Nucleic Acid [8] = test: Ratio of drug level in BALB/c mouse heart to liver at 7.4 MBq, iv after 60 mins by gamma counter; assay type: ADME, organism-based; conditions: in vivo, 1 h; outline: as §2
Kidney [9] = test: Biodistribution in BALB/c mouse kidney at 7.4 MBq, iv after 60 mins by gamma counting; assay type: ADME, organism-based; conditions: in vivo, 1 h; outline: as §1
Spleen = test: Biodistribution in BALB/c mouse spleen at 7.4 MBq, iv after 10 mins by gamma counting; assay type: ADME, organism-based; conditions: in vivo; outline: as §1
Heart [10] = test: Biodistribution in BALB/c mouse heart at 7.4 MBq, iv after 30 mins by gamma counting; assay type: ADME, organism-based; conditions: in vivo, 0.5 h; outline: as §1
Pancreas [11] = test: Biodistribution in BALB/c mouse pancreas at 7.4 MBq, iv after 30 mins by gamma counting; assay type: ADME, organism-based; conditions: in vivo, 0.5 h; outline: as §1
Nucleic Acid [12] = test: Ratio of drug level in BALB/c mouse heart to blood at 7.4 MBq, iv after 120 mins by gamma counter; assay type: ADME, organism-based; conditions: other tissue, 2 h; outline: as §2
Blood [13] = test: Biodistribution in BALB/c mouse blood at 7.4 MBq, iv after 30 mins by gamma counting; assay type: ADME, organism-based; conditions: in vivo, 0.5 h; outline: as §1
Nucleic Acid [14] = test: Ratio of drug level in BALB/c mouse heart to blood at 7.4 MBq, iv after 10 mins by gamma counter; assay type: ADME, organism-based; conditions: other tissue; outline: as §2
Nucleic Acid [15] = test: Ratio of drug level in BALB/c mouse heart to lung at 7.4 MBq, iv after 30 mins by gamma counter; assay type: ADME, organism-based; conditions: in vivo, 0.5 h; outline: as §2
Stomach [16] = test: Biodistribution in BALB/c mouse stomach at 7.4 MBq, iv after 60 mins by gamma counting; assay type: ADME, organism-based; conditions: in vivo, 1 h; outline: as §1
Liver [17] = test: Biodistribution in BALB/c mouse liver at 7.4 MBq, iv after 10 mins by gamma counting; assay type: ADME, organism-based; conditions: in vivo; outline: as §1
Kidney [18] = test: Biodistribution in BALB/c mouse kidney at 7.4 MBq, iv after 30 mins by gamma counting; assay type: ADME, organism-based; conditions: in vivo, 0.5 h; outline: as §1
Muscle tissue = test: Biodistribution in BALB/c mouse normal muscle at 7.4 MBq, iv after 60 mins by gamma counting; assay type: ADME, organism-based; conditions: in vivo, 1 h; outline: as §1
Nucleic Acid [19] = test: Ratio of drug uptake in rat H9c2 cells to mouse NIH3T3 cells after 0.5 to 2 hrs by gamma counting; assay type: ADME, cell-based
[20] = Drug uptake in Sprague-Dawley rat myocardium at 37 MBq, iv up to 1 hr by micro PET analysis; assay type: ADME, organism-based; conditions: in vivo
Outline: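 Rats received the tracer intravenously and were imaged by micro-PET in coronal view at 0.5 h and 1.0 h after injection.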

Stomach [21] = test: Biodistribution in BALB/c mouse stomach at 7.4 MBq, iv after 30 mins by gamma counting; assay type: ADME, organism-based; conditions: in vivo, 0.5 h; outline: as §1
Intestine = test: Biodistribution in BALB/c mouse intestine at 7.4 MBq, iv after 10 mins by gamma counting; assay type: ADME, organism-based; conditions: in vivo; outline: as §1
Pancreas [22] = test: Biodistribution in BALB/c mouse pancreas at 7.4 MBq, iv after 60 mins by gamma counting; assay type: ADME, organism-based; conditions: in vivo, 1 h; outline: as §1
Nucleic Acid [23] = test: Ratio of drug level in BALB/c mouse heart to liver at 7.4 MBq, iv after 10 mins by gamma counter; assay type: ADME, organism-based; conditions: in vivo; outline: as §2
Kidney [24] = test: Biodistribution in BALB/c mouse kidney at 7.4 MBq, iv after 10 mins by gamma counting; assay type: ADME, organism-based; conditions: in vivo; outline: as §1
Blood [25] = test: Biodistribution in BALB/c mouse blood at 7.4 MBq, iv after 10 mins by gamma counting; assay type: ADME, organism-based; conditions: in vivo; outline: as §1

Drug uptake (Blood [1]): 0.24 % ID/g
Ratio (Nucleic Acid [2]): 4.36
Drug uptake (Stomach [3]): 2.49 % ID/g
Drug uptake (Liver [4]): 2.42 % ID/g
Drug uptake (Heart [5]): 19.96 % ID/g
Drug uptake (Blood [6]): 0.23 % ID/g
Drug uptake (Bone): 2.28 % ID/g
Drug uptake (H9c2): 0.47%
Drug uptake (Liver [7]): 2.03 % ID/g
Drug uptake (Lung): 4.01 % ID/g
Ratio (Nucleic Acid [8]): 9.87
Drug uptake (Kidney [9]): 16.86 % ID/g
Drug uptake (Spleen): 3.35 % ID/g
Drug uptake (Heart [10]): 19.33 % ID/g
Drug uptake (Pancreas [11]): 5.96 % ID/g
Ratio (Nucleic Acid [12]): > 102
Drug uptake (Blood [13]): 0.22 % ID/g
Ratio (Nucleic Acid [14]): > 55
Ratio (Nucleic Acid [15]): 3.71
Drug uptake (Stomach [16]): 4.72 % ID/g
Drug uptake (Liver [17]): 3.57 % ID/g
Drug uptake (Kidney [18]): 23.67 % ID/g
Drug uptake (Muscle tissue): 4.42 % ID/g
Ratio (Nucleic Acid [19]): 2
Drug uptake [20]: Active
Drug uptake (Stomach [21]): 3.98 % ID/g
Drug uptake (Intestine): 9.14 % ID/g
Drug uptake (Pancreas [22]): 7.35 % ID/g
Ratio (Nucleic Acid [23]): 11.08
Drug uptake (Kidney [24]): 36.05 % ID/g
Drug uptake (Blood [25]): 0.64 % ID/g
Structure (SMILES): [18F]CCOCC[P+](c1ccccc1)(c1ccccc1)c1ccccc1
